Assays:
Hepatitis B virus [1] = test: Antiviral activity against Hepatitis B virus infected in human HepG2.2.15 cells assessed as inhibition of HBeAg secretion at 150 uM after 9 days by ELISA; type: functional; settings: HepG2 2.2.15, 216 h
Summary of the method: (§1)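 HepG2.2.15 cells (MEM, 10% FBS, 380 µg/ml G418) seeded at 1×10^5 cells/ml, held 24 h at 37 °C, then treated with various drug concentrations; medium with drug renewed every 3 d for up to 9 d. Culture medium sampled on days 3, 6 and 9, stored at -20 °C, and assayed for secreted antigen. Lamivudine as positive control; IC50 = 50% inhibition of secretion; means of at least two experiments.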

Hepatitis B virus [2] = test: Antiviral activity against Hepatitis B virus infected in human HepG2.2.15 cells assessed as inhibition of HBV DNA copies per uL at 150 uM after 6 days by real-time fluorescence quantitative PCR analysis; type: functional; settings: HepG2 2.2.15, 144 h
Hepatitis B virus [3] = test: Antiviral activity against Hepatitis B virus infected in human HepG2.2.15 cells assessed as cell survival at 150 uM after 9 days (reference value: 100%); type: functional; settings: HepG2 2.2.15, 216 h
Summary of the method: (§2)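 HepG2.2.15 cells (MEM, 10% FBS, 380 µg/ml G418, 37 °C, 5% CO2) seeded at 1×10^5 cells/ml, cultured 24 h, then exposed to various drug concentrations; drug-containing medium renewed every 3 d. OD read at 450 nm after 9 days; percent cell death calculated; CC50 = concentration killing 50% of cells. Means of at least two experiments.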

Hepatitis B virus [4] = test: Antiviral activity against Hepatitis B virus infected in human HepG2.2.15 cells assessed as inhibition of HBsAg secretion at 75 uM after 6 days by ELISA; type: functional; settings: HepG2 2.2.15, 144 h; summary of the method: as §1
Hepatitis B virus [5] = test: Antiviral activity against Hepatitis B virus infected in human HepG2.2.15 cells assessed as inhibition of HBV DNA copies per uL at 300 uM after 6 days by real-time fluorescence quantitative PCR analysis; type: functional; settings: HepG2 2.2.15, 144 h
Hepatitis B virus [6] = test: Antiviral activity against Hepatitis B virus infected in human HepG2.2.15 cells assessed as cell survival at 37.5 uM after 9 days (reference value: 100%); type: functional; settings: HepG2 2.2.15, 216 h; summary of the method: as §2
Hepatitis B virus [7] = test: Antiviral activity against Hepatitis B virus infected in human HepG2.2.15 cells assessed as inhibition of HBeAg secretion at 75 uM after 9 days by ELISA; type: functional; settings: HepG2 2.2.15, 216 h; summary of the method: as §1
Hepatitis B virus [8] = test: Antiviral activity against Hepatitis B virus infected in human HepG2.2.15 cells assessed as inhibition of HBeAg secretion at 150 uM after 3 days by ELISA; type: functional; settings: HepG2 2.2.15, 72 h; summary of the method: as §1
Hepatitis B virus [9] = test: Antiviral activity against Hepatitis B virus infected in human HepG2.2.15 cells assessed as inhibition of HBV DNA copies per uL at 300 uM after 9 days by real-time fluorescence quantitative PCR analysis; type: functional; settings: HepG2 2.2.15, 216 h
Hepatitis B virus [10] = test: Antiviral activity against Hepatitis B virus infected in human HepG2.2.15 cells assessed as inhibition of HBeAg secretion at 37.5 uM after 9 days by ELISA; type: functional; settings: HepG2 2.2.15, 216 h; summary of the method: as §1
Hepatitis B virus [11] = test: Antiviral activity against Hepatitis B virus infected in human HepG2.2.15 cells assessed as cell survival at 75 uM after 9 days (reference value: 100%); type: functional; settings: HepG2 2.2.15, 216 h; summary of the method: as §2
Hepatitis B virus [12] = test: Antiviral activity against Hepatitis B virus infected in human HepG2.2.15 cells assessed as inhibition of HBV DNA copies per uL at 75 uM after 6 days by real-time fluorescence quantitative PCR analysis; type: functional; settings: HepG2 2.2.15, 144 h
Hepatitis B virus [13] = test: Antiviral activity against Hepatitis B virus infected in human HepG2.2.15 cells assessed as inhibition of HBsAg secretion by ELISA; type: functional, organism-based; settings: HepG2 2.2.15; summary of the method: as §1
Hepatitis B virus [14] = test: Antiviral activity against Hepatitis B virus infected in human HepG2.2.15 cells assessed as inhibition of HBsAg secretion at 150 uM after 6 days by ELISA; type: functional; settings: HepG2 2.2.15, 144 h; summary of the method: as §1
Hepatitis B virus [15] = test: Antiviral activity against Hepatitis B virus infected in human HepG2.2.15 cells assessed as inhibition of HBeAg secretion at 37.5 uM after 3 days by ELISA; type: functional; settings: HepG2 2.2.15, 72 h; summary of the method: as §1
[16] = Cytotoxicity against human HepG2.2.15 cells assessed as cell death after 9 days by MTT assay; type: cell-based, HepG2 2.2.15; summary of the method: as §2
[17] = Selectivity index, ratio of CC50 for human HepG2.2.15 cells to IC50 for Hepatitis B virus infected in human HepG2.2.15 cells assessed as inhibition of HBsAg secretion; type: functional
Summary of the method: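 Selectivity index computed as CC50/IC50, with CC50 from cell death of HepG2.2.15 cells after 9 days of treatment (OD 450 nm) and IC50 from 50% inhibition of HBeAg or HBsAg secretion in the same cells; medium with drug renewed every 3 d.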

Hepatitis B virus [18] = test: Antiviral activity against Hepatitis B virus infected in human HepG2.2.15 cells assessed as inhibition of HBV DNA copies per uL at 75 uM after 9 days by real-time fluorescence quantitative PCR analysis; type: functional; settings: HepG2 2.2.15, 216 h
Hepatitis B virus [19] = test: Antiviral activity against Hepatitis B virus infected in human HepG2.2.15 cells assessed as inhibition of HBeAg secretion at 300 uM after 9 days by ELISA; type: functional; settings: HepG2 2.2.15, 216 h; summary of the method: as §1
Hepatitis B virus [20] = test: Antiviral activity against Hepatitis B virus infected in human HepG2.2.15 cells assessed as inhibition of HBsAg secretion at 150 uM after 3 days by ELISA; type: functional; settings: HepG2 2.2.15, 72 h; summary of the method: as §1
Hepatitis B virus [21] = test: Antiviral activity against Hepatitis B virus infected in human HepG2.2.15 cells assessed as inhibition of HBeAg secretion at 300 uM after 3 days by ELISA; type: functional; settings: HepG2 2.2.15, 72 h; summary of the method: as §1
Hepatitis B virus [22] = test: Antiviral activity against Hepatitis B virus infected in human HepG2.2.15 cells assessed as inhibition of HBV DNA copies per uL at 75 uM after 3 days by real-time fluorescence quantitative PCR analysis; type: functional; settings: HepG2 2.2.15, 72 h
Hepatitis B virus [23] = test: Antiviral activity against Hepatitis B virus infected in human HepG2.2.15 cells assessed as inhibition of HBV DNA copies per uL at 150 uM after 3 days by real-time fluorescence quantitative PCR analysis; type: functional; settings: HepG2 2.2.15, 72 h
Hepatitis B virus [24] = test: Antiviral activity against Hepatitis B virus infected in human HepG2.2.15 cells assessed as inhibition of HBsAg secretion at 300 uM after 6 days by ELISA; type: functional; settings: HepG2 2.2.15, 144 h; summary of the method: as §1
Hepatitis B virus [25] = test: Antiviral activity against Hepatitis B virus infected in human HepG2.2.15 cells assessed as inhibition of HBsAg secretion at 75 uM after 9 days by ELISA; type: functional; settings: HepG2 2.2.15, 216 h; summary of the method: as §1
Hepatitis B virus [26] = test: Antiviral activity against Hepatitis B virus infected in human HepG2.2.15 cells assessed as inhibition of HBeAg secretion at 75 uM after 6 days by ELISA; type: functional; settings: HepG2 2.2.15, 144 h; summary of the method: as §1
Hepatitis B virus [27] = test: Antiviral activity against Hepatitis B virus infected in human HepG2.2.15 cells assessed as inhibition of HBV DNA copies per uL at 37.5 uM after 3 days by real-time fluorescence quantitative PCR analysis; type: functional; settings: HepG2 2.2.15, 72 h
Hepatitis B virus [28] = test: Antiviral activity against Hepatitis B virus infected in human HepG2.2.15 cells assessed as inhibition of HBV DNA copies per uL at 150 uM after 9 days by real-time fluorescence quantitative PCR analysis; type: functional; settings: HepG2 2.2.15, 216 h
Hepatitis B virus [29] = test: Antiviral activity against Hepatitis B virus infected in human HepG2.2.15 cells assessed as inhibition of HBeAg secretion at 150 uM after 6 days by ELISA; type: functional; settings: HepG2 2.2.15, 144 h; summary of the method: as §1

COc1cc(/C=C/C(=O)O/N=C/c2ccccn2)cc2c1OCO2
inhibition at 150 µM (Hepatitis B virus [1]): 65.3% | inhibition at 150 µM (Hepatitis B virus [2]): 44.8% | viability at 150 µM (Hepatitis B virus [3]): 82.8% | inhibition at 75 µM (Hepatitis B virus [4]): 43.9% | inhibition at 300 µM (Hepatitis B virus [5]): 52.9% | viability at 37.5 µM (Hepatitis B virus [6]): 101% | inhibition at 75 µM (Hepatitis B virus [7]): 57.3% | inhibition at 150 µM (Hepatitis B virus [8]): 45.5% | inhibition at 300 µM (Hepatitis B virus [9]): 67.5% | inhibition at 37.5 µM (Hepatitis B virus [10]): 30% | viability at 75 µM (Hepatitis B virus [11]): 94.2% | inhibition at 75 µM (Hepatitis B virus [12]): 39.2% | IC50 (Hepatitis B virus [13]): 62.8 µM | inhibition at 150 µM (Hepatitis B virus [14]): 59.6% | inhibition at 37.5 µM (Hepatitis B virus [15]): 17.8% | CC50 at 216 h [16]: 645 µM | Ratio CC50/IC50 [17]: 10.27 | inhibition at 75 µM (Hepatitis B virus [18]): 47.3% | inhibition at 300 µM (Hepatitis B virus [19]): 82.6% | inhibition at 150 µM (Hepatitis B virus [20]): 41.2% | inhibition at 300 µM (Hepatitis B virus [21]): 54.2% | inhibition at 75 µM (Hepatitis B virus [22]): 28.6% | inhibition at 150 µM (Hepatitis B virus [23]): 34.9% | inhibition at 300 µM (Hepatitis B virus [24]): 76.6% | inhibition at 75 µM (Hepatitis B virus [25]): 65.8% | inhibition at 75 µM (Hepatitis B virus [26]): 42.3% | inhibition at 37.5 µM (Hepatitis B virus [27]): 21.6% | inhibition at 150 µM (Hepatitis B virus [28]): 54.5% | inhibition at 150 µM (Hepatitis B virus [29]): 63.5%

COc1cc(/C=C/C(=O)O/N=C/c2ccco2)cc2c1OCO2
inhibition at 150 µM (Hepatitis B virus [1]): 65.2% | inhibition at 150 µM (Hepatitis B virus [2]): 42.9% | viability at 150 µM (Hepatitis B virus [3]): 91.5% | inhibition at 75 µM (Hepatitis B virus [4]): 40.1% | inhibition at 300 µM (Hepatitis B virus [5]): 57.4% | viability at 37.5 µM (Hepatitis B virus [6]): 109% | inhibition at 75 µM (Hepatitis B virus [7]): 56.9% | inhibition at 150 µM (Hepatitis B virus [8]): 51.5% | inhibition at 300 µM (Hepatitis B virus [9]): 61.5% | inhibition at 37.5 µM (Hepatitis B virus [10]): 31% | viability at 75 µM (Hepatitis B virus [11]): 95.4% | inhibition at 75 µM (Hepatitis B virus [12]): 39.4% | IC50 (Hepatitis B virus [13]): 63.5 µM | inhibition at 150 µM (Hepatitis B virus [14]): 58.5% | inhibition at 37.5 µM (Hepatitis B virus [15]): 24.9% | CC50 at 216 h [16]: 820 µM | Ratio CC50/IC50 [17]: 12.9 | inhibition at 75 µM (Hepatitis B virus [18]): 39.6% | inhibition at 300 µM (Hepatitis B virus [19]): 74.6% | inhibition at 150 µM (Hepatitis B virus [20]): 56.3% | inhibition at 300 µM (Hepatitis B virus [21]): 59.8% | inhibition at 75 µM (Hepatitis B virus [22]): 29.4% | inhibition at 150 µM (Hepatitis B virus [23]): 40.7% | inhibition at 300 µM (Hepatitis B virus [24]): 70.7% | inhibition at 75 µM (Hepatitis B virus [25]): 57.7% | inhibition at 75 µM (Hepatitis B virus [26]): 37.8% | inhibition at 37.5 µM (Hepatitis B virus [27]): 19.8% | inhibition at 150 µM (Hepatitis B virus [28]): 52% | inhibition at 150 µM (Hepatitis B virus [29]): 55.5%

Reference: ChEMBL document CHEMBL3576819, “Design, synthesis, biological evaluation and molecular docking studies of phenylpropanoid derivatives as potent anti-hepatitis B virus agents” (Eur J Med Chem, 2015)
